Zone of inhibition and inhibition zone (IZ) data for 10 compounds are collected here from ChEMBL document CHEMBL4364345, “Synthesis and evaluation of 1,3,4-oxadiazole derivatives for development as broad-spectrum antibiotics” (Bioorg Med Chem, 2019).

The test system of test [1] is Enterococcus faecium. Kind of test: Antimicrobial activity against Enterococcus faecium AUS0004 at 2 ug/disk incubated for 20 +/- 4 hrs by agar disk diffusion method. The settings on record: read-out: DIZ. Format: functional. Background: In agar diffusion tests the substance spreads into inoculated agar from a disc or well.
The test system of test [2] is Enterococcus faecium. The experiment in a line: Antimicrobial activity against Enterococcus faecium AUS0004 at 300 ug/disk incubated for 20 +/- 4 hrs by agar disk diffusion method. The class given is functional. The following applies: read-out: DIZ.
Test [3] has as its system Enterococcus faecalis. The experiment in a line: Antimicrobial activity against Enterococcus faecalis ATCC 29212 at 300 ug/disk incubated for 20 +/- 4 hrs by agar disk diffusion method. The following applies: read-out: DIZ. Format: functional.
Test [4] deals with Enterococcus faecium. Kind of test: Antimicrobial activity against Enterococcus faecium AUS0004 at 5 ug/disk incubated for 20 +/- 4 hrs by agar disk diffusion method. The settings on record: read-out: DIZ. The class given is functional.
For test [5], the system named is Enterococcus faecalis. The experiment in a line: Antimicrobial activity against Enterococcus faecalis ATCC 29212 at 5 ug/disk incubated for 20 +/- 4 hrs by agar disk diffusion method. The settings on record: read-out: DIZ. Format: functional.
Test [6] concerns Enterococcus faecium. The experiment in a line: Antimicrobial activity against Enterococcus faecium AUS0004 at 30 ug/disk incubated for 20 +/- 4 hrs by agar disk diffusion method. The class given is functional, organism-based.
Test [7] concerns Enterococcus faecalis. Kind of test: Antimicrobial activity against Enterococcus faecalis ATCC 29212 at 30 ug/disk incubated for 20 +/- 4 hrs by agar disk diffusion method. Format: functional, organism-based.
In test [8] the test system is Listeria monocytogenes. The experiment in a line: Antimicrobial activity against Listeria monocytogenes clinical isolate at 5 ug/disk incubated for 20 +/- 4 hrs by agar disk diffusion method. Format: functional. The settings on record: read-out: DIZ.
The subject of test [9] is Listeria monocytogenes. The experiment in a line: Antimicrobial activity against Listeria monocytogenes clinical isolate at 30 ug/disk incubated for 20 +/- 4 hrs by agar disk diffusion method. The class given is functional. The settings on record: read-out: DIZ.
The subject of test [10] is Enterococcus faecium. The experiment in a line: Antimicrobial activity against Enterococcus faecium AUS0004 at 15 ug/disk incubated for 20 +/- 4 hrs by agar disk diffusion method. Format: functional. The following applies: read-out: DIZ.
For test [11], the system named is Enterococcus faecalis. Kind of test: Antimicrobial activity against Enterococcus faecalis ATCC 29212 at 15 ug/disk incubated for 20 +/- 4 hrs by agar disk diffusion method. The settings on record: read-out: DIZ. Format: functional.
The test system of test [12] is Listeria monocytogenes. The experiment in a line: Antimicrobial activity against Listeria monocytogenes clinical isolate at 200 ug/disk incubated for 20 +/- 4 hrs by agar disk diffusion method. Format: functional. The settings on record: read-out: DIZ.
Test [13] concerns Enterococcus faecium. Kind of test: Antimicrobial activity against Enterococcus faecium AUS0004 at 10 ug/disk incubated for 20 +/- 4 hrs by agar disk diffusion method. The class given is functional. The following applies: read-out: DIZ.
In test [14] the test system is Enterococcus faecium. The experiment in a line: Antimicrobial activity against Enterococcus faecium AUS0004 at 50 ug/disk incubated for 20 +/- 4 hrs by agar disk diffusion method. Format: functional. The following applies: read-out: DIZ. The procedure, abridged:
(§1)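 Agar disk diffusion on Mueller-Hinton agar swab-seeded from a 0.5 McFarland inoculum (about 10^8 CFU/ml). Cellulose discs got 50 μg compound (10 μl of 5 g/L in DMSO); a 10 μL DMSO disc was the control. Incubated aerobically at 35 ± 2 °C for 20 ± 4 h, then growth-inhibition diameters measured.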

The next test deals with Clostridium perfringens. Kind of test: Antimicrobial activity against Clostridium perfringens clinical isolate at 50 ug/disk incubated for 20 +/- 4 hrs by agar disk diffusion method. The class given is functional. The following applies: read-out: DIZ. An outline of the steps:
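Agar disk diffusion on MH agar with 5% horse blood (MHF), surface-seeded by swab from a 0.5 McFarland inoculum (about 10^8 CFU/ml). Cellulose discs received 10 μl of a 5 g/L DMSO solution (50 μg). A DMSO-only disc served as control. Anaerobic incubation at 35 ± 2 °C for 20 ± 4 h; growth-inhibition diameter measured in mm.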

For test [15], the system named is Enterococcus faecalis. Kind of test: Antimicrobial activity against Enterococcus faecalis ATCC 29212 at 50 ug/disk incubated for 20 +/- 4 hrs by agar disk diffusion method. The class given is functional. The settings on record: read-out: DIZ. The procedure, abridged: as §1
Test [16] deals with Escherichia coli. The experiment in a line: Antimicrobial activity against Escherichia coli ATCC 25922 at 50 ug/disk incubated for 20 +/- 4 hrs by agar disk diffusion method. The class given is functional. The following applies: read-out: DIZ. The procedure, abridged: as §1
For another test, the system named is Bacillus subtilis. Kind of test: Antimicrobial activity against Bacillus subtilis clinical isolate at 50 ug/disk incubated for 20 +/- 4 hrs by agar disk diffusion method. The following applies: read-out: DIZ. The class given is functional. An outline of the steps: as §1
For the next test, the system named is Streptococcus pyogenes. The experiment in a line: Antimicrobial activity against Streptococcus pyogenes clinical isolate at 50 ug/disk incubated for 20 +/- 4 hrs by agar disk diffusion method. The class given is functional. The settings on record: read-out: DIZ. The procedure, abridged: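 Plates of MH + 5% horse blood were swabbed with a 0.5 McFarland inoculum and received discs with 50 μg compound (from 5 g/L in DMSO) plus a 10 μL DMSO control disc. Incubation at 35 ± 2 °C aerobically with 5% CO2 for 20 ± 4 h, then zone diameters measured.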

The next test deals with Pseudomonas aeruginosa. The experiment in a line: Antimicrobial activity against Pseudomonas aeruginosa clinical isolate at 50 ug/disk incubated for 20 +/- 4 hrs by agar disk diffusion method. The class given is functional. The settings on record: read-out: DIZ. An outline of the steps:
as §1

The test system of test [17] is Escherichia coli. Kind of test: Antimicrobial activity against Escherichia coli clinical isolate at 50 ug/disk incubated for 20 +/- 4 hrs by agar disk diffusion method. Format: functional. The following applies: read-out: DIZ. An outline of the steps:
as §1

A further test deals with Acinetobacter baumannii. Kind of test: Antimicrobial activity against Acinetobacter baumannii clinical isolate at 50 ug/disk incubated for 20 +/- 4 hrs by agar disk diffusion method. The class given is functional. The settings on record: read-out: DIZ. The procedure, abridged: as §1
In test [18] the test system is Listeria monocytogenes. Kind of test: Antimicrobial activity against Listeria monocytogenes clinical isolate at 50 ug/disk incubated for 20 +/- 4 hrs by agar disk diffusion method. The class given is functional. The following applies: read-out: DIZ. An outline of the steps: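 Disk diffusion on MH agar with 5% horse blood, seeded by swab from a 0.5 McFarland suspension. Discs held 50 μg compound from a 5 g/L DMSO solution, with a DMSO-only control disc. Aerobic incubation at 35 ± 2 °C for 20 ± 4 h; inhibition zone diameter read.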

The subject of the next test is Klebsiella pneumoniae. Kind of test: Antimicrobial activity against Klebsiella pneumoniae clinical isolate at 50 ug/disk incubated for 20 +/- 4 hrs by agar disk diffusion method. The class given is functional. The following applies: read-out: DIZ. An outline of the steps:
as §1

A further test relates to Enterobacter cloacae. The experiment in a line: Antimicrobial activity against Enterobacter cloacae clinical isolate at 50 ug/disk incubated for 20 +/- 4 hrs by agar disk diffusion method. The class given is functional. The settings on record: read-out: DIZ. An outline of the steps: as §1
For another test, the system named is Bacteroides fragilis. The experiment in a line: Antimicrobial activity against Bacteroides fragilis ATCC 25285 at 50 ug/disk incubated for 20 +/- 4 hrs by agar disk diffusion method. Format: functional. The settings on record: read-out: DIZ. An outline of the steps: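 Anaerobic disk diffusion: MH agar + 5% horse blood seeded from a 0.5 McFarland swab, with discs of 50 μg compound (10 μl of 5 g/L DMSO solution) and a DMSO control disc. Kept at 35 ± 2 °C under anaerobic conditions for 20 ± 4 h; inhibition diameters recorded.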

A further test has as its system Kocuria rhizophila. The experiment in a line: Antimicrobial activity against Kocuria rhizophila clinical isolate at 50 ug/disk incubated for 20 +/- 4 hrs by agar disk diffusion method. Format: functional. The following applies: read-out: DIZ. The procedure, abridged:
as §1

Test [19] has as its system Enterococcus faecium. Kind of test: Antimicrobial activity against Enterococcus faecium HM1070 at 50 ug/disk incubated for 20 +/- 4 hrs by agar disk diffusion method. Format: functional. The following applies: read-out: DIZ. The procedure, abridged:
as §1

In a further test the test system is Staphylococcus aureus. Kind of test: Antimicrobial activity against Staphylococcus aureus ATCC 29213 at 50 ug/disk incubated for 20 +/- 4 hrs by agar disk diffusion method. Format: functional. The settings on record: read-out: DIZ. The procedure, abridged:
as §1

For the compound `CC1(C)S[C@@H]2[C@H](NC(=O)[C@H](N)c3ccccc3)C(=O)N2[C@H]1C(=O)O` [AMPICILLIN], in the test on Enterococcus faecium [1], the zone of inhibition at 2 µg/disc came out at 6 mm.

As to `CN[C@@H]1[C@H](O[C@H]2[C@H](O[C@H]3[C@H](O)[C@@H](O)[C@H](N=C(N)N)[C@@H](O)[C@@H]3N=C(N)N)O[C@@H](C)[C@]2(O)C=O)O[C@@H](CO)[C@H](O)[C@H]1O` [STREPTOMYCIN], the zone of inhibition at 300 µg/disc in the test on Enterococcus faecium [2] is 22 mm; in the test on Enterococcus faecalis [3] it was 16 mm.

As for `CO[C@H]1/C=C/O[C@@]2(C)Oc3c(C)c(O)c4c(O)c(c(/C=N/N5CCN(C)CC5)c(O)c4c3C2=O)NC(=O)/C(C)=C\C=C\[C@H](C)[C@H](O)[C@@H](C)[C@@H](O)[C@@H](C)[C@H](OC(C)=O)[C@@H]1C` [RIFAMPIN], the zone of inhibition at 5 µg/disc turned out to be 9 mm in the test on Enterococcus faecium [4] and 21 mm with Enterococcus faecalis [5].

Consider GENTAMICIN, for which the figures for the inhibition zone (IZ) in the test with Enterococcus faecium [6] and in the test on Enterococcus faecalis [7] were 17 mm and 14 mm, respectively.

On to `CC1COc2c(N3CCN(C)CC3)c(F)cc3c(=O)c(C(=O)O)cn1c23` (centres undefined) [OFLOXACIN], for which, in the test on Listeria monocytogenes [8], the zone of inhibition at 5 µg/disc came to 21 mm.

Regarding `CO[C@@]1(NC(=O)[C@H](C(=O)O)c2ccc(O)cc2)C(=O)N2C(C(=O)O)=C(CSc3nnnn3C)CO[C@@H]21`, the zone of inhibition at 30 µg/disc in the test on Listeria monocytogenes [9] is 15 mm.

For the compound `CC[C@H]1OC(=O)[C@H](C)[C@@H](O[C@H]2C[C@@](C)(OC)[C@@H](O)[C@H](C)O2)[C@H](C)[C@@H](O[C@@H]2O[C@H](C)C[C@H](N(C)C)[C@H]2O)[C@](C)(O)C[C@@H](C)C(=O)[C@H](C)[C@@H](O)[C@]1(C)O` [ERYTHROMYCIN], the zone of inhibition at 15 µg/disc with Enterococcus faecium [10] was found to be 6 mm; with Enterococcus faecalis [11] it was 20 mm.

On to `C[C@@H]1O[C@@H]1P(=O)(O)O` [FOSFOMYCIN], for which, in the test on Listeria monocytogenes [12], the zone of inhibition at 200 µg/disc is 6 mm.

On to `C[C@@H](O)[C@H]1C(=O)N2C(C(=O)O)=C(SCCNC=N)C[C@H]12` [IMIPENEM ANHYDROUS], for which, in the test on Enterococcus faecium [13], the zone of inhibition at 10 µg/disc amounted to 6 mm.

Take `O=C(Nc1nnc(-c2ccc(C(F)(F)F)cc2)o1)c1ccc(Cl)cc1`: the zone of inhibition at 50 µg/disc with Enterococcus faecium [14] was determined as 9 mm; in the test on Clostridium perfringens it was 6 mm; in the test on Enterococcus faecalis [15] it was 10 mm; in the test with Escherichia coli [16], 6 mm; in the test with Bacillus subtilis, 13 mm; with Streptococcus pyogenes it was 6 mm. Further, the zone of inhibition at 50 µg/disc in the test with Pseudomonas aeruginosa came out at 6 mm; with Escherichia coli [17] it was 6 mm; in the test with Acinetobacter baumannii it was 6 mm; in the test on Listeria monocytogenes [18], 16 mm; with Klebsiella pneumoniae, 6 mm; with Enterobacter cloacae it was 6 mm. The zone of inhibition at 50 µg/disc was 9 mm in the test on Bacteroides fragilis, 14 mm in the test with Kocuria rhizophila, 11 mm in the test on Enterococcus faecium [19] and 9 mm in the test on Staphylococcus aureus.
